Bioassay records deposited in PubChem by several laboratories.
In the library only some 2.6% were active in any assay of this set; here they are far more common.
Platelet DG rel: platelet dense granule release activity | human platelet-rich plasma, SFLLRN dense granule ATP release, luminescence | inhibition, %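 (compounds screened at 7.5 µM in platelet-rich plasma)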 | 0.22% of 300,000 active;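 active means mean replicate score, as percent of positive control, at or above 50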
SENP6 block: SENP6 protease inhibition | Recombinant SENP6 catalytic domain, aminoluciferin luminescence | Q9GZR1 | 1.8% of 330,000 active | AID 2599 | inhibition, % at 10 µM;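 active means inhibition above about 50% at the single tested dose, limit read from the data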
SENP8 block-1: inhibitors of human SENP8 protease; recombinant SENP8, Nedd8 substrate fluorescence; Q96LD8; 0.64% of 360,000 active; inhibition, % at 20 µM; in the data active means inhibition mostly above about 40%, no sharp cut-off; inactive means mostly below about 27%
Target sequence (Q96LD8 whole entry, looked up): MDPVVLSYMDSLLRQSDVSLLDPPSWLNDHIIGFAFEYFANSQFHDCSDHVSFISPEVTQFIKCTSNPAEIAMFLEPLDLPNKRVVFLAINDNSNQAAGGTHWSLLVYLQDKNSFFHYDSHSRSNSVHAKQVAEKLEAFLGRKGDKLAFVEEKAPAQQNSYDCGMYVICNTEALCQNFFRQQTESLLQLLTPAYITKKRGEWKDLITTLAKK
SENP8 block-2: inhibitors of human SENP8 protease. Q96LD8. purified SENP8, Z-RLRGG-aminoluciferin cleavage, luminescence. AID 2540. 1.2% of 330,000 active. inhibition, % at 10 µM; in the data active means inhibition above about 50%
SENP1 inh: inhibitors of human SENP1 SUMO protease catalytic domain; Q9P0U3; recombinant SENP1 catalytic domain, CyPet-SUMO1-YPet FRET cleavage; inhibition, % at 10 µM; 0.21% of 360,000 active; AID 624204;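 active means inhibition at least 30% at 10 µM, raw YFP signal under a set limit, fluorescence ratio 0.5 to 1.5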
Target sequence (Q9P0U3 419-644 limits assumed): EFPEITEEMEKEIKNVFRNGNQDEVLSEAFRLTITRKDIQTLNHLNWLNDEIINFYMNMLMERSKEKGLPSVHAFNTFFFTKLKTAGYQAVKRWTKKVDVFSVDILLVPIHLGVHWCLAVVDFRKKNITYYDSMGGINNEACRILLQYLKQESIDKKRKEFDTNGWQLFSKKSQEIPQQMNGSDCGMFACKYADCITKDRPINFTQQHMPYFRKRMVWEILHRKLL
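Controls: no-enzyme wells low, DMSO-plus-enzyme wells high control. Test system: human recombinant His6-tagged SENP1 catalytic domain enzyme. Reagent: SFCypet-SUMO1-SFYpet FRET protein substrate, 25 nM final. Doses: one dose per compound, 10 µM, 0.5% DMSO. Detection: FRET, CFP and YFP emission. Timing: 50 min reaction at room temperature.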
SENP7 inh: SENP7 protease inhibition | Q9BQF6 | recombinant SENP7, Z-RLRGG-aminoluciferin luminescence, 40 min | inhibition, % at 5 µM | 1.5% of 330,000 active | AID 434973;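 active means inhibition above about 50% at the single test dose, limit read from the data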
SENP8 conf: confirmation of human SENP8 protease inhibitors. Recombinant SENP8, Z-RLRGG-aminoluciferin luminescence, 60 min. AID 488912. inhibition, % at 12.5 µM. 40% of 6,200 active. shares compounds with SENP7 inh;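 active means mean inhibition across replicates above about 50%, limit read from the data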
SENP6 confirm: confirmation of human SENP6 protease inhibitors. AID 488915. 58% of 6,200 active. inhibition, % at 12.5 µM. recombinant SENP6, Z-RLRGG-aminoluciferin luminescence. shares compounds with SENP7 inh
SENP7 conf: confirmation of human SENP7 protease inhibitors | AID 488917 | inhibition, % at 12.5 µM | 69% of 6,200 active | shares compounds with SENP7 inh | recombinant SENP7, Z-RLRGG-aminoluciferin luminescence, 40 min
Casp3 SENP sel: inhibits human caspase-3 in SENP selectivity test; purified caspase-3, Z-DEVD-aminoluciferin luminescence, 60 min; shares compounds with SENP7 inh; inhibition, % at 12.5 µM; 60% of 6,200 active;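 active means mean inhibition above about 50%, limit read from the data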
Target sequence (P42574 28-227 limits assumed): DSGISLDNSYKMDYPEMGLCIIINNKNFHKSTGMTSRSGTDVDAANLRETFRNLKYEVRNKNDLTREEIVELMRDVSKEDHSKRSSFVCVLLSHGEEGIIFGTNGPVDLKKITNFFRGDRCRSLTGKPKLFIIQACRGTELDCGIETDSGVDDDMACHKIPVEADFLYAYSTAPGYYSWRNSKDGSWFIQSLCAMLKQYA
SENP luc ctr: interferes with luciferase luminescence in SENP counter-screen | 39% of 6,200 active | inhibition, % at 12.5 µM | shares compounds with SENP7 inh | Pre-incubated SENP8/Z-RLRGG-aminoluciferin, luciferase luminescence interference | AID 488919;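 active means mean inhibition above about 50% when retested at one dose, limit read from the data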
Each line names hits and unclear results; the compound was inactive in the other large screens (follow-up assays come after a bar, where shown).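 How the source made its calls, unless noted: active means mean inhibition above about 50% in the one-dose retest (limit read from the data); inactive means the rest.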

Cc1cccc(OCc2nnc(SCC(=O)NCc3ccc4c(c3)OCO4)o2)c1	none (no result: Platelet DG rel, SENP6 block, SENP8 block-2, SENP7 inh)
COC(=O)COc1ccc2cc(-c3ccccc3)c(=O)oc2c1	SENP6 block 55 | SENP8 conf inactive | SENP6 confirm inactive | SENP7 conf inactive | Casp3 SENP sel inactive | SENP luc ctr inactive
CNC(=O)/C(C#N)=c1\s/c(=C/C(=O)OC)c(=O)n1-c1ccccc1	none
CC(=O)CSc1ccc(-c2nc3cc(C)c(C)cc3[nH]2)cn1	none
Cc1cc2nc(-c3ccc[nH]c3=O)n(Cc3ccc(F)cc3)c2cc1C	none
COc1ccc(-c2cc(-c3ccc(Cl)cc3)n[nH]2)c(O)c1	SENP6 block 69.7, SENP8 block-2 64.3, SENP7 inh 63.5 | SENP8 conf inactive | SENP6 confirm inactive | SENP7 conf 86.6 | Casp3 SENP sel inactive | SENP luc ctr 66.5
COCCNC(=O)C1(C)CCCN(C(=O)c2ccc(F)c(Cl)c2)C1 (centres undefined)	none (no result: Platelet DG rel, SENP6 block, SENP8 block-2, SENP7 inh)
COc1cc(OC)c(NS(=O)(=O)c2c(C(=O)N3CCCCC3)c(C)n(C)c2C)cc1Cl	none
CCc1ccc2oc(-c3cc(N)ccc3O)nc2c1	SENP6 block 97.4, SENP8 block-2 93.6, SENP7 inh 92.3 | SENP8 conf 67.9 | SENP6 confirm 94.4 | SENP7 conf 98.8 | Casp3 SENP sel 85.7 | SENP luc ctr inactive
c1ccc2nc(-c3nc4ccccc4[nH]3)ccc2c1	Platelet DG rel 82.8, SENP6 block 96.9, SENP8 block-2 96.6, SENP7 inh 99.7 | SENP8 conf 94.8 | SENP6 confirm 97.5 | SENP7 conf 103.4 | Casp3 SENP sel 98.2 | SENP luc ctr inactive
COc1ccc(C(=O)N/C(=C/c2cccnc2)C(=O)Nc2cccc(C(C)=O)c2)cc1OC	none
O=[N+]([O-])c1ccccc1C=NNc1ccccc1	none (no result: Platelet DG rel, SENP6 block, SENP8 block-2, SENP7 inh)
Cc1cc(O)c2c(c1)C(=O)c1cc(O)cc(O)c1C2=O	SENP6 block 97.0, SENP8 block-2 94.3, SENP7 inh 79.9 | SENP8 conf 95.7 | SENP6 confirm 98.2 | SENP7 conf 101.8 | Casp3 SENP sel 93.9 | SENP luc ctr 80.7
N#Cc1ccc(CSc2ccccn2)c(Cl)c1	none
Cc1cc(OCc2cc(C(=O)N(C)C(C)c3ccccn3)no2)cc(C)c1Cl (centres undefined)	none
Cc1ccc(/C=C2\Sc3ccccc3C2=O)s1	SENP6 block 94, SENP8 block-2 89, SENP7 inh 96 | SENP8 conf inactive | SENP6 confirm 86 | SENP7 conf 94 | Casp3 SENP sel 67 | SENP luc ctr 65
O=C(Nc1ccccc1)C(=O)Nc1ccc2c(c1)N(C(=O)C1CC1)CCC2	Platelet DG rel 89.1, SENP6 block 98.0, SENP8 block-2 96.2, SENP7 inh 99.4 | SENP8 conf 55.8 | SENP6 confirm 100.2 | SENP7 conf 102.8 | Casp3 SENP sel 98.4 | SENP luc ctr inactive
Cc1ccc(-c2nn(Cc3ccccc3)cc2/C=C/C(=O)O)cc1	none
O=C(c1ccc([N+](=O)[O-])cc1)c1cc2ccc(O)cc2oc1=O	SENP6 block 83.3, SENP8 block-2 77.9, SENP7 inh 70.8 | SENP8 conf inactive | SENP6 confirm 64.9 | SENP7 conf inactive | Casp3 SENP sel 70.7 | SENP luc ctr inactive
CN(C)c1ccc(C(=O)/C=C/c2cccnc2)cc1	none
Cc1ncsc1C(=O)Nc1nc2c(s1)CC(C)CC2 (centres undefined)	SENP6 block 96, SENP8 block-2 92, SENP7 inh 98 | SENP8 conf inactive | SENP6 confirm 72 | SENP7 conf 93 | Casp3 SENP sel 84 | SENP luc ctr inactive
O=C(Nc1ccc(C(F)(F)F)cc1)c1ccccc1	SENP7 inh 63 (no result: Platelet DG rel) | SENP8 conf inactive | SENP6 confirm inactive | SENP7 conf inactive | Casp3 SENP sel inactive | SENP luc ctr inactive
c1ccc(CN2CCOCC2)cc1	SENP7 inh 87.3 | SENP8 conf inactive | SENP6 confirm inactive | SENP7 conf inactive | Casp3 SENP sel inactive | SENP luc ctr inactive
COc1cccc(NC(=O)c2cccc(Cl)c2)c1	SENP6 block 83, SENP8 block-2 77, SENP7 inh 77 (no result: Platelet DG rel) | SENP8 conf 81 | SENP6 confirm 79 | SENP7 conf 95 | Casp3 SENP sel 83 | SENP luc ctr 81
CC1CCCC(NC(=O)COC(=O)c2ccc3ncsc3c2)C1C (centres undefined)	none (no result: Platelet DG rel)
c1ccc2nc(-c3ccc(-n4ccnc4)cc3)ccc2c1	SENP8 block-2 61.0, SENP7 inh 72.5 | SENP8 conf inactive | SENP6 confirm 80.6 | SENP7 conf inactive | Casp3 SENP sel inactive | SENP luc ctr inactive
O=C(CN1CCN(Cc2ccccc2)CC1)N/N=C/c1ccccc1F	none
Cc1nc(-c2ccc(Cl)cc2)sc1C(=O)O	SENP6 block 81, SENP8 block-2 85, SENP7 inh 77 | SENP8 conf 95 | SENP6 confirm 95 | SENP7 conf 101 | Casp3 SENP sel 88 | SENP luc ctr 93
CC(C)n1nnnc1C1c2ccccc2C(=O)N1C1CC1 (centres undefined)	none (no result: Platelet DG rel, SENP6 block, SENP8 block-2, SENP7 inh)
Nc1cc2c(cc1N)-c1ccccc1C2	none (no result: Platelet DG rel, SENP6 block, SENP8 block-2, SENP7 inh)
CCOC(=O)c1cc(CC)sc1/N=C/C1=C(O)CC(C)(C)CC1=O	none
Cc1ccc(S(=O)(=O)N2CC(=O)N3CCN(CCN)C3C2)cc1 (centres undefined)	none (no result: Platelet DG rel)
CC(C)CC(=O)Nc1ccc(C(=O)COC(=O)C2CCC2)cc1	none
COc1cccc(Nc2nc(C(N)c3ccccc3)cs2)n1 (centres undefined)	none (no result: Platelet DG rel, SENP6 block, SENP8 block-2, SENP7 inh)
Cn1cc(-c2coc3c(C(=O)NCc4cccs4)cccc23)cn1	none (no result: Platelet DG rel, SENP6 block, SENP8 block-2, SENP7 inh)
COc1c(O)cc2oc(-c3ccc(O)cc3)cc(=O)c2c1O	SENP6 block 57, SENP7 inh 59 | SENP8 conf 63 | SENP6 confirm 60 | SENP7 conf 88 | Casp3 SENP sel 71 | SENP luc ctr 71
Cc1cc(C(=O)COC(=O)c2ccc(O)cc2)c(C)n1CC1CCCO1 (centres undefined)	SENP6 block 53.8 | SENP8 conf 53.9 | SENP6 confirm inactive | SENP7 conf 82.9 | Casp3 SENP sel 67.3 | SENP luc ctr inactive
